IC50 data for 19 compounds are collected here from ChEMBL document CHEMBL1139900, “Synthesis and SAR studies of a novel class of S1P1 receptor antagonists” (Bioorg Med Chem, 2007).

Holding throughout (format): functional, cell-based
The target in test [1] is T1, Sphingosine 1-phosphate receptor 1 (Homo sapiens, UniProt P21453). The test can be described thus: Antagonist activity at human S1P1 receptor expressed in CHO cell membrane by cAMP assay. Put shortly: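 CHO cells stably expressing human S1P1, kept in selection medium with 125 nM methotrexate, seeded at 4 × 10⁵ cells/well and grown overnight. Serum was removed, cells preincubated 5 min with 1 mM IBMX, then stimulated 15 min with 30 µM forskolin ± 100 nM S1P plus test compound at various concentrations, with IBMX kept present. Cells were lysed in 1% Triton X-100; cAMP read by competitive kit assay (n = 3).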
T1 sequence (P21453 whole entry): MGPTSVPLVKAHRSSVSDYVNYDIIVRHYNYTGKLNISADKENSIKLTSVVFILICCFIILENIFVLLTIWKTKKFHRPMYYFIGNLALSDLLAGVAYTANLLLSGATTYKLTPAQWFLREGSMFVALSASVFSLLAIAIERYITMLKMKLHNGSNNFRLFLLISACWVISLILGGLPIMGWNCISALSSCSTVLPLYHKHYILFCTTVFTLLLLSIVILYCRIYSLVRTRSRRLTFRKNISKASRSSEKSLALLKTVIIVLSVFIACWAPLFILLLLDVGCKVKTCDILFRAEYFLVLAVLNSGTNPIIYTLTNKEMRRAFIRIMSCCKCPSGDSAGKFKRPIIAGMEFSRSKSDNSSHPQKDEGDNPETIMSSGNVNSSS
On the technique in general: Cyclic AMP is a second messenger, typically raised through Gs and lowered through Gi signalling.

For test [2], the target named is Sphingosine 1-phosphate receptor 3 (Homo sapiens, UniProt Q99500). The test can be described thus: Antagonist activity at human S1P3 receptor expressed in CHO cell membrane by FLIPR assay. Put shortly: (§1)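 Stably transfected CHO cells in HAM medium with 10% dialyzed FBS, seeded at 5 × 10⁴ cells/mL and grown 2 days. Buffer: HBSS without phenol red, 20 mM Hepes, 2.5 mM probenecid, pH 7.4. Loaded 45–60 min with 4 µM Fluo3-AM plus 0.04% pluronic acid, then washed. Serially diluted compound added for 10 min before S1P injection; calcium fluorescence read on FLIPR.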
Sequence of Sphingosine 1-phosphate receptor 3 (Q99500 whole entry): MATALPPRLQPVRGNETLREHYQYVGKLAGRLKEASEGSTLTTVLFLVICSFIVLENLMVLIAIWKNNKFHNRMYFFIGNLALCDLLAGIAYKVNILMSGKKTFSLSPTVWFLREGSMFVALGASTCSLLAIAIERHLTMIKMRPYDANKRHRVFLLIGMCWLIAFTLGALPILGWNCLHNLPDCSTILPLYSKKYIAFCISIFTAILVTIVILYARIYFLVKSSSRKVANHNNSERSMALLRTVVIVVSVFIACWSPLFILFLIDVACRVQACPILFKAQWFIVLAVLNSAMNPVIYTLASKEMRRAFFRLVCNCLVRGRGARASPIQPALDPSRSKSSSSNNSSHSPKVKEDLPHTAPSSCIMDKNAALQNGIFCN

The target of test [3] is Sphingosine 1-phosphate receptor 4 (Homo sapiens, UniProt O95977). The test can be described thus: Antagonist activity at human S1P4 receptor expressed in CHO cell membrane by FLIPR assay. Put shortly: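 S1P4-expressing cells in HAM medium with 10% dialyzed FBS, seeded at 1 × 10⁵ cells/mL and grown 2 days. Buffer: HBSS without phenol red, 20 mM Hepes, 2.5 mM probenecid, pH 7.4. Fluo3-AM (4 µM, with 0.04% pluronic acid) loading for 45–60 min, then washed. Serially diluted compound given 10 min before S1P injection; calcium signal measured on FLIPR.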
Sequence of Sphingosine 1-phosphate receptor 4 (O95977 whole entry, looked up): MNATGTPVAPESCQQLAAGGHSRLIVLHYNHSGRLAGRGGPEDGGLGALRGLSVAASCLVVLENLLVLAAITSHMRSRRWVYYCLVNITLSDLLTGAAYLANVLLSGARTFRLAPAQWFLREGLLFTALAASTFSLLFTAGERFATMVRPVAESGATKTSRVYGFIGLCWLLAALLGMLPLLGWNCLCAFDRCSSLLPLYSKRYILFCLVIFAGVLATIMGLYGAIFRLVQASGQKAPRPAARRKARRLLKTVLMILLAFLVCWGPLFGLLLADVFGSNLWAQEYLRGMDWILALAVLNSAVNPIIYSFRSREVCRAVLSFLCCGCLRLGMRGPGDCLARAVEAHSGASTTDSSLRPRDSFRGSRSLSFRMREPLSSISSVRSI

Test [4] concerns the target T1, Sphingosine 1-phosphate receptor 1. The test can be described thus: Antagonist activity at human S1P1 receptor expressed in CHO cell membrane by FLIPR assay. Put shortly: as §1
In test [5] the target is Sphingosine 1-phosphate receptor 2 (Homo sapiens, UniProt O95136). The test can be described thus: Antagonist activity at human S1P2 receptor expressed in CHO cell membrane by FLIPR assay. The method, boiled down:
as §1

SMILES strings stand for the structures.

Sequence of Sphingosine 1-phosphate receptor 2 (O95136 whole entry): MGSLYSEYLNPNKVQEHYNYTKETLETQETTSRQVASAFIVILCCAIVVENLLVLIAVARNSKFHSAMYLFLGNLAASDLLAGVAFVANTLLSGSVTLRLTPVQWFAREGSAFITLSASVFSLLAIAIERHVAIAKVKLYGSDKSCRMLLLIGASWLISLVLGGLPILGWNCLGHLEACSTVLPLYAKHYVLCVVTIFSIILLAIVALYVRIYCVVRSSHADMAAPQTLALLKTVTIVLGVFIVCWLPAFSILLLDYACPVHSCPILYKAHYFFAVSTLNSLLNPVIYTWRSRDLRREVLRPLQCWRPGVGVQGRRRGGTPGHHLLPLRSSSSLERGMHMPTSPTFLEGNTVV

Consider `CCCCCCCCCCC#CC(O)c1cccc(-c2ccc(Oc3ccc(OCC)cc3)c(S(=O)(=O)O)c2)c1` (configuration not stated), for which the IC50 in test [1] amounted to 4600 nM.
`CCCCCCCCCCC#CC(O)c1ccccc1-c1ccc(Sc2ccc(OCC)cc2)c(S(=O)(=O)O)c1` (configuration not stated): it took 400 nM to reach half-maximal inhibition in test [1] (IC50).
As for `CCCCCCCCCCC#CC(O)c1ccccc1-c1ccc(Sc2ccc(OCCCC)cc2)c(S(=O)(=O)O)c1` (configuration not stated), the IC50 in test [2] was found to be 13000 nM; in test [3] it was 40000 nM; in test [1], 190 nM; in test [4], 1000 nM; in test [5], 24000 nM.
The compound `CCCCCCCCCCC#CC(O)c1ccccc1-c1ccc(Oc2ccc(OCC)cc2)c(S(=O)(=O)O)c1` (configuration not stated) had an IC50 in test [1] of 400 nM.
In test [1], `CCCCCCCCCCC#CC(O)c1ccccc1-c1ccc(Oc2cccc(OCC)c2)c(S(=O)(=O)O)c1` (configuration not stated) displayed an IC50 of more than 17000 nM.
For the compound `CCCCCCCCCCC#CC(O)c1ccccc1-c1ccc(Sc2ccc(OCCCCCCCC)cc2)c(S(=O)(=O)O)c1` (configuration not stated), the IC50 in test [1] is more than 2400 nM.
The same measure, in the same setting: next, `CCCCOc1ccc(Sc2ccc(-c3ccccc3C(O)C#CCOCCCCCCCCCO)cc2S(=O)(=O)O)cc1` (configuration not stated): 98 nM; `CCCCCCCCCCC#CC(O)c1ccc(-c2ccc(Oc3ccc(OCC)cc3)c(S(=O)(=O)O)c2)s1` (configuration not stated): 5500 nM; `CCCCCCCCCCC#CC(O)c1ccccc1-c1ccc(Sc2ccc(OC)cc2)c(S(=O)(=O)O)c1` (configuration not stated): 700 nM.
Turning to `CCCCCCCCCCC#CC(O)c1ccccc1-c1ccc(Sc2ccc(OCCC)cc2)c(S(=O)(=O)O)c1` (configuration not stated), in test [1], the IC50 was 190 nM. Compared with the last compound, the IC50 is about 3.7-fold lower.
`CCCCCCCCCCCCCCCCCC1=NN(c2ccc(Oc3ccc(OCC)cc3)c(S(=O)(=O)O)c2)C(=O)C1` registered an IC50 in test [1] of 17000 nM.
Consider `CCCCCCCCCCC#CC(O)c1ccccc1-c1ccc(Sc2ccc(OCCCCCC)cc2)c(S(=O)(=O)O)c1` (configuration not stated), for which, in test [1], the IC50 is 520 nM.
The compound `CCCCOc1ccc(Sc2ccc(-c3ccccc3C(O)C#CCOCCCO)cc2S(=O)(=O)O)cc1` (configuration not stated) displayed an IC50 in test [1] of more than 20000 nM.
In test [1], `CCCCOc1ccc(Sc2ccc(-c3ccccc3C(O)C#CCOCCCCCCCCCCCO)cc2S(=O)(=O)O)cc1` (configuration not stated) returned an IC50 of 130 nM.
For `CCCCCCCCCCC#CC(C)(O)c1ccccc1-c1ccc(Sc2ccc(OCCCC)cc2)c(S(=O)(=O)O)c1` (configuration not stated), in test [1], half-maximal inhibition (IC50) required 1000 nM.
Compound `CCCCOc1ccc(Sc2ccc(-c3ccccc3C(O)C#CCOCCCCCO)cc2S(=O)(=O)O)cc1` (configuration not stated) gave an IC50 in test [1] of 340 nM.
On to `CCCCOc1ccc(Sc2ccc(-c3ccccc3C(O)C#CCOCCCCCCCO)cc2S(=O)(=O)O)cc1` (configuration not stated), for which the IC50 in test [2] is 5000 nM; in test [3] it was 6000 nM; in test [1] it was 31 nM; in test [4], 500 nM; in test [5], 11000 nM.
`CCCCCCCCCCC#CC(O)c1ccccc1-c1ccc(Oc2ccccc2OCC)c(S(=O)(=O)O)c1` (configuration not stated) registered an IC50 in test [1] of 8900 nM.
Take `CCCCCCCCCCC#CC(O)c1sccc1-c1ccc(Oc2ccc(OCC)cc2)c(S(=O)(=O)O)c1` (configuration not stated): in test [1], 1300 nM corresponded to half-maximal inhibition (IC50).

For orientation: IC50 means the concentration needed to halve the response being measured.
